Shown are actives, neighbours in structure and some others; about 2.3% of the full set was active somewhere.
GSTO1 inh: counter-screen for RBBP9 inhibitors: inhibitors of human GSTO1; P78417; recombinant GSTO1, activity-based probe fluorescence polarization; inhibition, % at 5.96 µM; 1.1% of 300,000 active; AID 1974;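 active = inhibition above the campaign mean inhibition plus 3 SD, cut at about 35% in these data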;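 also: 0% = GSTO1-1 with DMSO and 100% = wells lacking GSTO1-1 enzyme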
Target sequence (P78417 whole entry, looked up): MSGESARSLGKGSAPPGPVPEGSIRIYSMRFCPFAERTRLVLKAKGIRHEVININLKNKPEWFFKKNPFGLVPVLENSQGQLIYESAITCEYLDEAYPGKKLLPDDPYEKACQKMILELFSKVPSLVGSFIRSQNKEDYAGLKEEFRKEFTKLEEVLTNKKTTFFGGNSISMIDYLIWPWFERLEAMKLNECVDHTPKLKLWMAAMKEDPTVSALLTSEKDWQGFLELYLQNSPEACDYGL
RBBP9 inhibitor: blocks human serine hydrolase RBBP9. 0.2% of 220,000 active. inhibition, % at 7.94 µM. recombinant RBBP9, FP-Rh probe fluorescence polarization. O75884;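 active = inhibition above the campaign mean of all tested compounds plus 3 SD, cut at about 14% in these data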;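 also: plate controls were DMSO wells with RBBP9 for no effect and wells lacking RBBP9 protein for full effect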
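Controls: DMSO-treated enzyme wells and wells lacking RBBP9 | Material: RBBP9 protein | Technique: Fluorescence polarization | Replication: Single well per compound, no replicates | Buffer or medium: Tris-NaCl-Pluronic buffer, pH 8.0 | Timing: 30 min compound preincubation, 45 min probe labeling, 25 °C | Read-out basis: Percent inhibition from mP, scaled between DMSO and no-protein wells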
PAD4 inh: blocks human protein arginine deiminase 4. Q9UM07. recombinant PAD4, RCA probe fluorescence polarization. inhibition, % at 6.36 µM. 0.41% of 330,000 active. AID 485272;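 active = percent inhibition above a cutoff equal to the mean of all tested compounds plus 3 SD, cut at about 15% in these data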;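 also: 0% = PAD4 with RCA probe and DMSO and 100% = probe without PAD4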
PME-1 primary: PME-1 (human) inhibition. AID 2130. inhibition, % at 5.9 µM. Q9Y570. 0.53% of 320,000 active. recombinant PME-1, FP-Rh probe fluorescence polarization;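 active = inhibition above the campaign mean of all compounds plus 3 SD, cut at about 26% in these data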;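 also: competitive labeling of PME-1 active site by serine hydrolase directed probe; 0% = PME-1 with DMSO and 100% = wells lacking PME-1 enzyme; inhibitors block probe labeling so polarization falls and inhibition rises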
Target sequence (Q9Y570 whole entry, looked up): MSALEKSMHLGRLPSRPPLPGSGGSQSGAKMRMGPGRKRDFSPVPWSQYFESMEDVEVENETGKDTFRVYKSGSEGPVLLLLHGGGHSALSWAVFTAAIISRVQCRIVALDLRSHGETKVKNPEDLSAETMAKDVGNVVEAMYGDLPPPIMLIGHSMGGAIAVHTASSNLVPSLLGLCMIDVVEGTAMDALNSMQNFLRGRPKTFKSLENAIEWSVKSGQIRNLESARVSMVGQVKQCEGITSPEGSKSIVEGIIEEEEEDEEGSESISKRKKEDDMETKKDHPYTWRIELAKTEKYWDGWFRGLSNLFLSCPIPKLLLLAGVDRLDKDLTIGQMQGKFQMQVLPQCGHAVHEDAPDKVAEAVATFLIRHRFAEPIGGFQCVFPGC
PRMT1 inh: inhibitors of human PRMT1 | recombinant PRMT1, activity-based probe fluorescence polarization | inhibition, % at 2.79 µM | Q99873 | 1.3% of 370,000 active;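 active = inhibition above about 21% made by adding two undisclosed values, limit read from the data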
Fam108B inh: Fam108B inhibition, counter-screen for RBBP9 inhibitors; 0.33% of 300,000 active; recombinant Fam108B, FP-Rh probe fluorescence polarization; AID 1947; inhibition, % at 9.51 µM;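 active = inhibition above the screen mean inhibition plus 3 SD, computed separately per campaign, cut at about 18% in these data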;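 also: inhibitors lower polarization as less probe binds the enzyme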
PRMT1 confirm: PRMT1 (human) inhibition, FP confirmation; shares compounds with PRMT1 inh; recombinant His-PRMT1, activity-based probe fluorescence polarization; inhibition, % at 2.79 µM; 42% of 3,300 active; AID 687036;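 active = mean inhibition across replicates above the hit cutoff derived for the earlier primary screen, cut at about 22% in these data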
The depositor's hits bear a star; . = no result shown.

SMILES | GSTO1 inh | RBBP9 inhibitor | PAD4 inh | PME-1 primary | PRMT1 inh | Fam108B inh | PRMT1 confirm
CCCCCCCCSC1=CC(=O)C(OC)=C(OC)C1=O | . | . | . | . | 39* | . | 88*
COc1ccc(NS(=O)(=O)c2cc(NC(=O)CC3CCCC3)ccc2N2CCOCC2)cc1 | 0 | -3 | -4 | -1 | 0 | 3 | .
O=C(NC1CCCC1)C(c1ccc(Cl)cc1)N(Cc1ccc(F)cc1)C(=O)CCl (stereo not drawn) | 13 | -3 | 1 | -7 | . | 2 | .
Cc1cccc2c1CC(C)(C)N/C2=C\C(N)=O | 6 | -7 | -1 | -2 | 45* | 0 | 45*
CCOc1cccc2cc(C(=O)N3CCN(C/C=C/c4ccccc4)CC3)c(=O)oc12 | -2 | -5 | 1 | -1 | 4 | 1 | .
O=C(N/N=C/c1ccncc1)c1cc2c(ccc3ccccc32)o1 | -9 | -14 | -2 | -28 | -2 | -9 | .
CC(CN1c2ccccc2Sc2ccccc21)N(C)C (stereo not drawn) | 1 | -4 | -1 | 4 | 0 | -2 | .
O=C(O)CCCC(=O)NCc1c(Cl)cccc1Sc1ccc(Cl)cc1 | 11 | 6 | -2 | 8 | -2 | 2 | .
CC(=O)c1sc2nsc(SCCN3CCOCC3)c2c1N | 5 | 4 | -1 | 0 | 67* | 2 | 10
CCN=C1SC(CC(=O)NCCc2ccc(OC)c(OC)c2)C(=O)N1CC (stereo not drawn) | -2 | -2 | 0 | -2 | 32* | -2 | -1
Fc1cccc(/C=C2\CCCC3=C2NC(=S)NC3c2cccc(F)c2)c1 (stereo not drawn) | -9 | 0 | -5 | -9 | 64* | -4 | 18
COc1ccc(N2C(=O)CC(Sc3nnc(-c4ccccc4)o3)C2=O)cc1 (stereo not drawn) | -3 | 2 | -6 | 2 | 63* | -6 | 39*
CCOC(=O)C1=C(N)n2c(s/c(=C/c3ccco3)c2=O)=C(C(=O)OC)C1c1ccco1 (stereo not drawn) | 20 | -2 | -8 | 7 | 36* | 11 | -1
CCOC(=O)c1c(NC(C)=O)sc2c1CCC(C=O)=C2Sc1ccccc1 | 28 | -4 | -6 | -8 | 31* | -4 | 3
COc1ccccc1C(=O)N/C(=C/c1ccco1)C(=O)Nc1cccc(C(=O)O)c1 | 6 | . | -1 | -7 | 28* | -4 | 8
O=c1c2ccccc2sn1-c1ccc(S(=O)(=O)N2CCCC2)cc1 | 3 | -10 | 23* | -3 | 95* | -1 | 97*
COc1ccc(NC(=O)CN2CCN(c3ccc(C)cc3C)CC2)cc1 | 4 | . | -1 | -7 | 4 | 1 | .
Cc1ccc(-n2nc3ccc(N)cc3n2)cc1 | 30 | -4 | -7 | 6 | 0 | 4 | .
Cc1ccc(/C=C/C(=O)Nc2nn[nH]n2)o1 | 2 | -5 | 3 | 1 | 36* | 0 | 55*
CCN(CC)c1ccc(C=Nc2ccc(C)cc2)c(O)c1 | 2 | -6 | 1 | -1 | 1 | 0 | .
O=C(NNC(=O)c1ccc(Br)s1)NC1CCCCC1 | . | . | . | . | 1 | . | .
O=c1c2ccccc2sn1-c1nccs1 | . | 4 | . | . | 97* | . | 88*
COc1ccc(NC(=S)N2CCN(C)CC2)cc1 | -5 | . | -5 | -1 | -2 | 2 | .
COc1cc2cc(CN(Cc3ccc4c(c3)OCO4)C(=O)c3ccco3)c(=O)[nH]c2cc1OC | 7 | -6 | -2 | -4 | 45* | 2 | 4
[O-][n+]1c2ccccc2cc2ccccc21 | -3 | . | 1 | -8 | 5 | 0 | .
SMILES | GSTO1 inh | RBBP9 inhibitor | PAD4 inh | PME-1 primary | PRMT1 inh | Fam108B inh | PRMT1 confirm
CC(C)Cn1c(-c2ccc(Br)cc2)c[nH]c1=S | -5 | -1 | -1 | 7 | 41* | 5 | 21
COc1cc(/C=N/n2cc(-c3ccccc3)[nH]c2=S)cc(OC)c1O | 2 | 14 | -4 | 11 | 47* | 7 | 27*
Cc1cnc(C(=O)OCc2ccc(Br)cc2)cn1 | 3 | . | 1 | -7 | -2 | 1 | .
CCOC(=O)c1cccc(NC(=S)N2CCN(c3ncc4c(=O)c(C(=O)O)cn(CC)c4n3)CC2)c1 | 6 | 2 | -2 | -1 | 1 | 2 | .
CCC1Oc2ccc(C)cc2N(CC(=O)N2CCCC2)C1=O (stereo not drawn) | 2 | . | -5 | -4 | 0 | 8 | .
CCCc1nc2ccccc2c(=O)n1CC(=O)c1ccc(OC)cc1 | 16 | . | 1 | 4 | 1 | 2 | .
O=C(CC1Sc2ncnn2C1=O)Nc1ccccc1 (stereo not drawn) | 7 | -5 | 0 | 0 | 77* | 3 | 74*
COc1ccc(/C=C2\CCn3c2nc2ccccc2c3=O)cc1OC | 4 | . | 4 | 9 | . | 5 | .
COc1cc2cc(CN(Cc3nnnn3Cc3ccco3)C3CCCCC3)c(=O)[nH]c2cc1OC | 26 | -5 | -3 | 0 | 29* | 2 | 10
Cc1nc2ccccc2n1CCC(=O)O | 4 | -7 | -3 | -4 | 0 | 1 | .
Cn1c(SCc2ccccc2)nccc1=O | . | . | . | . | 3 | . | .
CN(C(=O)COC(=O)c1cc2ccccc2oc1=O)C1CCCCC1 | . | . | 0 | . | 27* | . | 4
CC1(C)CCN2CCC(C)(C)c3c(O)ccc1c32 | 15 | . | -29 | 2 | 54* | -2 | 14
CC(=O)Nc1ccc(SCC(=O)NCC2(N3CCCCC3)CCCCC2)cc1 | . | . | 8 | . | 41* | . | 37*
Nc1c2c(=O)oc(-c3ccccc3)cc2nn1-c1ccccc1 | -5 | -7 | -3 | 10 | -1 | -2 | .
COc1ccc(Cl)cc1NC(=S)N(CCCN1CCOCC1)Cc1cn(C)c2ccccc12 | 4 | -6 | 0 | 11 | 34* | 6 | 37*
COc1ccccc1OCC(=O)Nc1nnc(-c2ccco2)s1 | . | -4 | . | . | 73* | . | 2
Cc1sc(NC(=S)NC(=O)c2ccco2)c(C#N)c1C | 21 | -4 | 1 | -1 | 49* | -3 | 3
CNC1(C(N)=O)CCN(Cc2ccccc2)CC1 | . | . | . | . | -6 | . | .
CCNC(=S)N/N=C(\C)c1ccc2ccccc2c1OC(F)F | 6 | 8 | -3 | 2 | 4 | -5 | .
O=C(CNC(=O)c1ccco1)OCC(=O)c1ccc([N+](=O)[O-])cc1 | 5 | . | -3 | -4 | 47* | 1 | 42*
Cc1cc(NC(=O)/C=C\C(=O)O)c([N+](=O)[O-])cc1C | 0 | -12 | -3 | -8 | 47* | 1 | 3
Cc1cc(C)nc(Nc2n[nH]c(-c3ccccc3Cl)n2)n1 | -21 | -6 | -3 | -3 | -1 | -6 | .

Screens from PubChem BioAssay.
